Shown are actives, neighbours in structure and some others; about 1.5% of the full set was active somewhere.
PG9 binder: small molecules binding HIV-1 gp120 antibody PG9 | 0.43% of 360,000 active | AID 624416 | TR-FRET gp120-PG9 antibody binding | inhibition, % at 6.7 µM; in the data active = inhibition above about 8.5%
NR2E3 ag-1: agonists of human NR2E3 nuclear receptor | Q9Y5X4 | CHO-S Gal4-NCOR/VP16-NR2E3 two-hybrid, luciferase | inhibition of corepressor binding, % at 3.98 µM | 0.35% of 360,000 active | AID 602229;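 active = inhibition above the mean of all tested compounds plus 3 SD, cut at about 70% in these data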;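 also: 0% = DMSO with NR2E3 transfected cells and 100% = cells lacking NR2E3 construct; higher means lower luciferase signal from less NR2E3 corepressor binding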
Target sequence (Q9Y5X4 whole entry, looked up, the tested form may be a part): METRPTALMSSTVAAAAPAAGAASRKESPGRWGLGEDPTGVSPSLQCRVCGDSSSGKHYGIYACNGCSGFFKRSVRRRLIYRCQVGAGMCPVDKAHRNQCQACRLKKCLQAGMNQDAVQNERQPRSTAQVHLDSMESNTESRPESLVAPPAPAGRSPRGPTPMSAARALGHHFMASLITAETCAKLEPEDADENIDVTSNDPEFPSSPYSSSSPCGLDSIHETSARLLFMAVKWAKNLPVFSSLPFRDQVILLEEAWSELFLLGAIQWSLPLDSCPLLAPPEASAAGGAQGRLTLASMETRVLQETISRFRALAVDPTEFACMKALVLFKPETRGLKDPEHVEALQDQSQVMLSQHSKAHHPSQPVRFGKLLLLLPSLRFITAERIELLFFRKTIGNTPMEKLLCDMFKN
Rev-erbA mod: modulators of human Rev-erb alpha DNA binding; P20393; Rev-erbα–FITC-DNA binding, fluorescence polarization, 90 min; activity, % at 10 µM; 0.79% of 370,000 active;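 active = activity above about 14%, limit read from the data; passing the limit was not always enough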;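 also: 0% = DMSO wells with 35 nM protein and 100% = DMSO wells with 750 nM protein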
NR2E3 ag-2: agonists of human nuclear receptor NR2E3. Q9Y5X4. GST-NR2E3/biotin-RetCOR TR-FRET, 1536-well. inhibition of corepressor binding, % at 4.78 µM. 0.12% of 320,000 active. AID 2300;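 active = percent inhibition above the cutoff of mean plus 3 SD of all tested compounds, set per screening campaign, cut at about 20% in these data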;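 also: 0% = DMSO wells and 100% = biotin wells as full block of FRET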
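Test system – NR2E3–RetCOR corepressor complex · Quantity – NR2E3 fusion 1.35 nM · Buffer or medium – Tris pH 7.5 · Incubation – Compound–protein incubation for 5 h at 4 °C · Technique – TR-FRET, Eu(K)-anti-GST donor, streptavidin-D2 acceptor, ex 340, em 617/671 nm · Evaluation – percent inhibition of 671/617 nm emission ratio versus biotin and DMSO controls · Plate – 1536-well format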
NR2E3 ag conf: confirmation of human NR2E3 agonists. shares compounds with NR2E3 ag-1. CHO-S mammalian two-hybrid NR2E3-NCOR, luciferase luminescence. inhibition, % at 3.98 µM. 51% of 2,300 active. AID 624378;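 active = average inhibition above a cutoff equal to the mean inhibition of all tested compounds plus one SD, cut at about 70% in these data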;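 also: 0% = DMSO in NR2E3 cells and 100% = DMSO in cells lacking NR2E3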
GAL4-VP16 luc: GAL4-VP16 reporter inhibition in NR2E3 agonist counterscreen; shares compounds with NR2E3 ag-1; CHO-S GAL4-VP16 luciferase reporter, luminescence; inhibition, % at 3.98 µM; 29% of 2,300 active; AID 624379;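 active = mean inhibition above a cutoff equal to the average over all tested compounds plus one standard deviation, cut at about 70% in these data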;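 also: luciferase from a UAS reporter driven by GAL4-VP16 transactivation; 0% = DMSO with VP16-transfected cells and 100% = DMSO with cells lacking VP16; higher means less reporter light so more repression of VP16 activity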
Starred values were filed as active, the others as inactive; nt = no result given.

SMILES	PG9 binder	NR2E3 ag-1	Rev-erbA mod	NR2E3 ag-2	NR2E3 ag conf	GAL4-VP16 luc
O=C(CSc1cccc[n+]1[O-])CSc1cccc[n+]1[O-]	-3	69	0	0	-4	-8
COC(=O)c1cc(S(=O)(=O)N2CCC(c3cc(OC)ccc3OC)C2)c[nH]1 (stereo not given)	-1	81*	3	2	69	62
COc1cnc(-c2ccccn2)nc1Oc1ccc(Cl)c2ccccc12	-1	64	-2	0	11	35
COc1cc(CCc2ccccc2)c(C(=O)O)c(O)c1C/C=C(/C)CCC=C(C)C	1	50	2	nt	98*	71*
C#C[C@]1(O)CCC2C3CCC4=Cc5oncc5C[C@]4(C)C3CC[C@@]21C (stereo not given in full)	nt	nt	7	nt	nt	nt
COc1cc(CSc2nnnn2-c2ccc(C)cc2)cc(OC)c1OC	0	98*	-4	8	94*	84*
CCOC(=O)CNC(=O)c1sc(NC(=O)c2ccccc2)nc1C	-1	49	2	-1	3	-21
COC(=O)C1CN(Cc2cn(Cc3ccc(F)cc3)nn2)CCS(=O)(=O)N1Cc1ccc(F)cc1 (stereo not given)	nt	nt	-5	nt	nt	nt
CC(=O)c1cn(CCOc2ccccc2C)c2ccccc12	-1	70*	3	2	94*	79*
CC(=O)OC12CCCN(C1)/C(=C/c1ccc(Cl)cc1)C2 (stereo not given)	nt	nt	-1	nt	nt	nt
CC(=O)c1cccc(N=c2scc(-c3ccc(S(=O)(=O)N4CCOCC4)cc3)n2CCO)c1	-3	68	0	-1	82*	77*
CC(C)(C)c1ccc(-n2ncc3c2CCCC3NC(=O)CCN2CCCO2)cc1 (stereo not given)	0	66	0	1	-9	41
COc1ccc(NS(=O)(=O)c2ccc3c(c2)Cc2ccccc2-3)cn1	-1	85*	-4	1	93*	77*
CN(C)c1ccc(C=c2c3ccccc3n3c2cc(-c2ccccc2)[n+]3C)cc1	-16	80*	-15	nt	93*	68
COc1cc(OC)cc(-c2cc3nc(C)c(CCC(=O)O)c(C)n3n2)c1	1	51	-1	-3	57	63
O=Nc1c(O)n(Cc2ccccc2)c2ccccc12	0	-8	0	1	nt	nt
CCc1ccc(-c2nc(CSCC(=O)NCc3ccco3)c(C)o2)cc1	-3	101*	2	nt	96*	96*
CCn1c(=O)cc(SCC(=O)Nc2ccc(C)cn2)c2ccccc21	23*	74*	-3	-5	95*	17
N#CC(C(=O)NCCc1ccccc1)c1nc2ccccc2nc1N1CCOCC1 (stereo not given)	0	-11	-3	-1	nt	nt
Cc1ccc(NC(=O)C2CCN(S(=O)(=O)c3ccc(N4CCCC4=O)cc3)CC2)cc1Cl	0	107*	0	-4	99*	91*
CCn1c(=O)cc(SCC(=O)NCc2ccc(C)cc2)c2ccccc21	1	-47	0	-1	nt	nt
O=S(=O)(/N=C(/c1ccccc1)N1CCOCC1)c1ccc(F)cc1F	0	-18	3	nt	nt	nt
COc1ccc(C2C(C(=O)Nc3ccc(C)c(C)c3)CCC(=O)N2c2ccc(OC)cc2)cc1 (stereo not given)	nt	nt	4	nt	nt	nt
COc1ccc(OC)c(S(=O)(=O)Nc2ccc(Oc3ccccc3)cc2)c1	-2	65	-1	3	80*	57
CC1=CC(=O)CC(C)(C)[C@@]1(O)/C=C/[C@@H](C)O[C@@H]1O[C@H](CO)[C@@H](O)[C@H](O)[C@H]1O	0	6	4	nt	nt	nt
SMILES	PG9 binder	NR2E3 ag-1	Rev-erbA mod	NR2E3 ag-2	NR2E3 ag conf	GAL4-VP16 luc
CCOc1cccc(/C=N/NC(=S)Nc2ccccc2[N+](=O)[O-])c1O	-1	83*	-3	3	53	26
NS(=O)(=O)c1ccc(CCNc2nn3c(-c4ccc(F)c(Cl)c4)cnc3s2)cc1	0	62	-4	nt	64	50
CSc1ccc(CN2C(=O)C(F)(F)Oc3c(C(C)=O)cccc32)cc1	nt	49	nt	nt	44	53
CN1CCN(C(=O)c2cccc(-c3cnc4cnc(-c5ccccc5Oc5ccccc5)cn34)c2)CC1	2	49	-7	nt	70*	20
COc1ccc(C2/C=C\CN(C(=O)Nc3ccc(C(F)(F)F)cc3)CC(=O)N2Cc2ccc(F)cc2)cc1 (stereo not given)	nt	82*	nt	-4	nt	nt
CC(C)(C)c1ccc(/C=N/Nc2ccc(C(=O)O)cc2)cc1	-3	50	-5	0	65	-33
COc1ccc(C(=O)NCC(=O)Nc2ccc(F)cc2)cc1OC	-1	4	0	2	nt	nt

High-throughput results: PubChem, several laboratories
